We go through four compounds from PMC5807869 (ACS Medicinal Chemistry Letters, 2018).

Data set [1] is described as follows: Apparent passive permeability, RRCK. In kind it is in vitro ADME, Canine.
Data set [2] is described as follows: Metabolic stability in human liver microsomes. In kind it is in vitro ADME. (In general: Liver microsomes are vesicles of endoplasmic reticulum, rich in cytochrome P450 enzymes.)
A short description of data set [3]: iv/po PK in rat. The class given is in vivo. Summed up: (§1)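 Each species study used two animals per dose. Clearance is the observed plasma clearance. The same studies also gave steady-state volume of distribution, half-life, oral bioavailability and percent renal clearance.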
Data set [4] is described as follows: Metabolic stability in human hepatocytes. In kind it is in vitro ADME.
A short description of data set [5]: Predicted human pharmacokinetics. Particulars: predicted from in vitro and in vivo properties.
A short description of data set [6]: iv/po PK in NHP. The class given is in vivo, Cynomolgus monkeys. Conditions: male, cynomolgus monkey, plasma, 1 mg/kg. In outline: as §1
In data set [7] the test system is broad spectrum BioPrint panel. As to the kind of experiment: Broad spectrum BioPrint panel selectivity screening. Conditions: no significant activities.
The target of data set [8] is PDE5A1 (Homo sapiens, UniProt O76074). As to the kind of experiment: Phosphodiesterase SPA assay, PDE5A1. In kind it is biochemical. Conditions: PDE5/2 selectivity.

The structures appear in SMILES notation.

Take `Cc1nn2c(-c3c(C)nn(C)c3-c3ccc(C(F)(F)F)cc3)nc(C)c2c(=O)[nH]1` [Compound 1]: in data set [1] (dog, MDCK), the Papp is 23 ×10⁻⁶ cm/s. Besides, the CLint scaled in data set [2] worked out at 16 mL/min/kg; in data set [4], 18 mL/min/kg. The “in vivo rat clearance profile” value in data set [3] is “not show any extra-hepatic clearance pathways”.
As for `Cc1nn2c(-c3c(C)nn(C)c3-c3ccc(C(F)(F)F)cc3)nc(CO)c2c(=O)[nH]1` [Compound 2, 7-(1,3-dimethyl-5-(4-(trifluoromethyl)phenyl)-1H-pyrazol-4-yl)-5-(hydroxymethyl)-2-methylimidazo[5,1-f][1,2,4]triazin-4(3H)-one], the “decrease of passive permeability relative to 1” value in data set [1] (RRCK Papp, 2 vs 1) is listed as 3 fold. For the same compound, in data set [5], the “predicted human plasma clearance” value was 2.9 mL/min/kg, the “predicted human t1/2” value is given as 3.7 h and the “predicted human volume of distribution” value is 0.9 L/kg. In data set [2], this compound displayed a CLint scaled of less than 8 mL/min/kg. Further, in data set [6], the clearance was found to be 4 mL/min/kg. For the same compound, the “IC50 or EC50 in BioPrint panel” value in data set [7] was greater than 10 µM. This compound displayed a CLint scaled in data set [4] of less than 0.36 mL/min/kg. In data set [8], the “selectivity over other phosphodiesterases (margin)” value is no less than 1000 fold.
The compound `Cc1nn2c(-c3c(CO)nn(C)c3-c3ccc(C(F)(F)F)cc3)nc(C)c2c(=O)[nH]1` [Compound 5] yielded a CLint scaled in data set [2] of less than 8 mL/min/kg.
Take `Cc1nn2c(-c3c(CO)nn(C)c3-c3ccc(C(F)(F)F)cc3)nc(CO)c2c(=O)[nH]1` [Compound 6]: the CLint scaled in data set [2] was less than 9.2 mL/min/kg.

One may read the Papp as the rate of passage across a membrane or cell layer, normalised by area and donor concentration. Usually CLint scaled stands for a measure of how fast metabolising enzymes remove a compound, apart from limits set by blood flow. Low values mean greater metabolic stability, high ones faster metabolism.
